# Calls of active or inactive are those of the source. No cut-off for these calls is given here.
# How the values were obtained:
# [1] = target: T1, Type-2 angiotensin II receptor (Homo sapiens) (UniProt P50052); assay: Agonist activity at AT2 receptor (unknown origin) expressed in NG108-15 cells assessed as induction of neurite outgrowth at 10 nM after 3 days by phase contrast microscopy; format: cell-based
# T1 sequence (whole entry): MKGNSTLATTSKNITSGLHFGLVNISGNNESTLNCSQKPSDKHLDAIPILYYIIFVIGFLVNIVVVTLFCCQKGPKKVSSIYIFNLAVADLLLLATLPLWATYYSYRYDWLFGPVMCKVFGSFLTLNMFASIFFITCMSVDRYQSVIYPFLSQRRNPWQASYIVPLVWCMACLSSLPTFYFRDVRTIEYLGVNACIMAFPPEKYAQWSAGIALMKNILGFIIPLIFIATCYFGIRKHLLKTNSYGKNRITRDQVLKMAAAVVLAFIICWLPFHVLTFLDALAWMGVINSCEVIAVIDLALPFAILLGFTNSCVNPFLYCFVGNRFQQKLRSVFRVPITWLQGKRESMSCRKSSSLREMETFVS
# How it was run: (§1)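 Undifferentiated NG108-15 cells were plated at 3.6×10^4 cells per 35 mm dish and cultured 3 days with agent alone, or with 10 μM PD 123,319 or 100 nM Ang II. Phase-contrast micrographs were taken. A cell with at least one neurite longer than its cell body scored positive, expressed as percent of total cells counted (at least 400). Two-way ANOVA.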
# [2] = target: T1, Type-2 angiotensin II receptor (Homo sapiens); assay: Agonist activity at AT2 receptor (unknown origin) expressed in NG108-15 cells assessed as induction of neurite outgrowth at 100 nM after 3 days by phase contrast microscopy; format: cell-based; how it was run: as §1
# [3] = target: T1, Type-2 angiotensin II receptor (Homo sapiens); assay: Antagonist activity against AT2 receptor (unknown origin) expressed in NG108-15 cells assessed as reduction in angiotension-2-induced neurite outgrowth at 10 nM after 3 days by phase contrast microscopy; format: cell-based; how it was run: as §1
# [4] = Binding affinity to AT2 receptor (unknown origin)
# [5] = target: T1, Type-2 angiotensin II receptor (Homo sapiens); assay: Agonist activity at AT2 receptor (unknown origin) expressed in NG108-15 cells assessed as induction of neurite outgrowth at 10 nM after 3 days in presence of 10 uM AT2 receptor antagonist PD 123,319 by phase contrast microscopy; format: cell-based; how it was run: as §1
# [6] = target: T2, Type-1 angiotensin II receptor A (Rattus norvegicus, UniProt P25095); assay: Displacement of [125I]-Ang II from AT1 receptor in rat liver membranes after 2 hrs by gamma-counting method; format: cell membranes, Membrane
# T2 sequence (P25095 whole entry): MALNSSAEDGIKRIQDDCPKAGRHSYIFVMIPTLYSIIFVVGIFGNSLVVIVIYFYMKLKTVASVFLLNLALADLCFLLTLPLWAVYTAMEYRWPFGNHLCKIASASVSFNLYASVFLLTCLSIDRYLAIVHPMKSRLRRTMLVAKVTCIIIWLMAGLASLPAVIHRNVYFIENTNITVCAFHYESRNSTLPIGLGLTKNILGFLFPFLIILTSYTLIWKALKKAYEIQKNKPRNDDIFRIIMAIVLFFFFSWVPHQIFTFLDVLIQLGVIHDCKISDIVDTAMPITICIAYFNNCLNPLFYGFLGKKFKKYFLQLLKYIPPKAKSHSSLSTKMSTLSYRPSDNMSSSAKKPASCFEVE
# [7] = target: T1, Type-2 angiotensin II receptor (Homo sapiens); settings: NG108-15, 10 uM
# [8] = target: T3, Type-1 angiotensin II receptor (Homo sapiens, UniProt P30556); assay: Displacement of [125I]-[Sar1,Leu8]angiotensin II from human AT1 receptor expressed in african green monkey COS7 cells; format: cell-based, COS-7
# T3 sequence (P30556 whole entry): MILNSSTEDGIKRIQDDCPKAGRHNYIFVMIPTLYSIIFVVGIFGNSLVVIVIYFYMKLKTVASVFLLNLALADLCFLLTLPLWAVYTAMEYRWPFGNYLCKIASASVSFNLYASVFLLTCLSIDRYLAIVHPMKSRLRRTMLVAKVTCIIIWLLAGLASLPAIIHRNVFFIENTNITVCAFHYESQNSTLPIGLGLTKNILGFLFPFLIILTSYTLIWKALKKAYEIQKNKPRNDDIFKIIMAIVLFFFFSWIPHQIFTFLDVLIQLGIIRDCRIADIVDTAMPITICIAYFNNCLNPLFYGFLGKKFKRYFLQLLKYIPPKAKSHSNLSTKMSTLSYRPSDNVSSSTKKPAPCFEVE
SMILES,Activity [1],Activity [5],further results
CCCCOC(=O)NS(=O)(=O)c1ccc(CC(C)C)cc1-c1cccc(Cn2ccnc2)c1,inactive,,Activity [2]: inactive; inhibition [3]: Active
CCCCOC(=O)NS(=O)(=O)c1ccc(CCC)cc1-c1ccc(Cn2c(CC)nc3c(C)cc(C)nc32)cc1,,,IC50 [4]: 4.2 nM
CCCCOC(=O)NS(=O)(=O)c1sc(CC(C)C)cc1-c1ccc(Cn2ccnc2)cc1 [BULOXIBUTID],,,Ki [6]: > 10000 nM
Cc1cc(Cn2cnc3c2C[C@@H](C(=O)O)N(C(=O)C(c2ccccc2)c2ccccc2)C3)ccc1N(C)C,,,inhibition [7]: Active
CCCCOC(=O)NS(=O)(=O)c1ccc(CC(C)C)cc1-c1ccc(Cn2c(CC)nc3c(C)cc(C)nc32)cc1,,,IC50 [8]: 2.1 nM; IC50 [4]: 0.7 nM

# Second part, led by results:
Activity [1],Activity [5],SMILES,further results
Active,inactive,CCCCOC(=O)NS(=O)(=O)c1cc(CC(C)C)ccc1-c1cccc(Cn2ccnc2)c1,
Active,inactive,CCCCOC(=O)NS(=O)(=O)c1ccc(CC(C)C)cc1-c1ccc(Cn2ccnc2)cc1,
Active,inactive,CCCCOC(=O)NS(=O)(=O)c1cc(CC(C)C)ccc1-c1ccc(Cn2ccnc2)cc1,

# Source: ChEMBL document CHEMBL3392997, “Interconversion of Functional Activity by Minor Structural Alterations in Nonpeptide AT2 Receptor Ligands” (ACS Med Chem Lett, 2015)
